Source: ChEMBL document CHEMBL5316280, “Development of N-(1-Adamantyl)benzamides as Novel Anti-Inflammatory Multitarget Agents Acting as Dual Modulators of the Cannabinoid CB2 Receptor and Fatty Acid Amide Hydrolase” (J Med Chem, 2023)
The source made the active and inactive calls. The calls are words filed in the database; no cut-off is given here.

Experiments:
THP-1 [1] = experiment: Antiinflammatory activity in human THP-1 monocytes assessed as increase in IL-10 level incubated for 24 hrs by ELISA based qRT-PCR analysis; format: functional, cell-based
Outline: (§1)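 THP-1 cells were seeded at 1 x 10⁵ cells/ml for 48 h. For macrophages, cells were differentiated with 0.01 µM PMA for 48 h; monocytes received no PMA. Cells were then given 24 h with or without 10 µg/ml LPS, plus ligands alone or with the CB2R inverse agonist JTE907 (10 µM). Cytokines were measured in 5 µL supernatant (from 1 x 10⁴ cells) by ProQuantum immunoassay, read as pg/ml from kit titration curves; n=3.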

Cannabinoid receptor 2 [2] = biological target: T1, Cannabinoid receptor 2 (Homo sapiens, UniProt P34972); experiment: Agonist activity at human CB2 receptor overexpressed in CHO-K1 cells assessed as cAMP level incubated for 30 mins by luminescence based assay; format: functional, cell-based
T1 sequence (P34972 whole entry): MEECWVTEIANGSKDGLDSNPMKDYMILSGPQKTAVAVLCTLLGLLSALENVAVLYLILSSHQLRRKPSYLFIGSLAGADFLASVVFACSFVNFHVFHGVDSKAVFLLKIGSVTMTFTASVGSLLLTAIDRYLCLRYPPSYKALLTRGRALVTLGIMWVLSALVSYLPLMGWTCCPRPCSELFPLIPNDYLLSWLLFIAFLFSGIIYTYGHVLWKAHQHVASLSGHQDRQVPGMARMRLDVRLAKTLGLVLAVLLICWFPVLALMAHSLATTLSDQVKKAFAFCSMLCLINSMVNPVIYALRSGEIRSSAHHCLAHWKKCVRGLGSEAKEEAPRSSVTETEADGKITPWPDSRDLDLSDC
Outline: (§2)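 CHO-K1 cells overexpressing human CB2R were plated at 30 000 cells/well and held overnight at 37 °C, 5% CO2. Test samples were added as dose–response solutions with NKH-477 to stimulate adenylate cyclase, then incubated 30 min at 37 °C. cAMP was detected by luminescence after cell lysis. Values were normalized to NKH-477 alone as 100% response. Three independent experiments were run in triplicate.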

Cannabinoid receptor 2 [3] = biological target: T1, Cannabinoid receptor 2; experiment: Agonist activity at human CB2 receptor overexpressed in CHO-K1 cells assessed as cAMP level incubated for 30 mins by luminescence based assay relative to control; format: functional, cell-based; conditions: filed as agonist; outline: as §2
THP-1 [4] = experiment: Antiinflammatory activity in human THP-1 macrophages assessed as increase in IL-4 level incubated for 24 hrs by ELISA based qRT-PCR analysis; format: functional, cell-based; outline: as §1
THP-1 [5] = experiment: Antiinflammatory activity in human THP-1 monocytes assessed as increase in IL-4 level incubated for 24 hrs by ELISA based qRT-PCR analysis; format: functional, cell-based; outline: as §1
Cannabinoid receptor 2 [6] = biological target: Cannabinoid receptor 2 (Mus musculus, UniProt P47936); experiment: Agonist activity at mouse CB2 receptor transfected in CHO-K1 cells assessed as beta2-arrestin recruitment incubated for 90 mins by luminescence based assay; format: functional, cell-based
Cannabinoid receptor 2 (Mus musculus, UniProt P47936), sequence (P47936 whole entry): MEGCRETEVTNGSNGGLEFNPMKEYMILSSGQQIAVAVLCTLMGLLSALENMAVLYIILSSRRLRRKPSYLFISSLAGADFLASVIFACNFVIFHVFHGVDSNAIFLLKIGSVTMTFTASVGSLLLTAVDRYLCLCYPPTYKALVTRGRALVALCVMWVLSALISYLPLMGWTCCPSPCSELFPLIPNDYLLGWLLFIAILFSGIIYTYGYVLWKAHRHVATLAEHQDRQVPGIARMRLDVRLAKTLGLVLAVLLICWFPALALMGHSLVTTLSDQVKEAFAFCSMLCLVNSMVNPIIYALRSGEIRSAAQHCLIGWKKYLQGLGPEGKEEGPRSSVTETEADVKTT
Outline: (§3)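 PathHunter eXpress kit using mouse CB2 receptor in CHO-K1 cells. Cells were seeded 48 h before the assay in kit medium. Compounds in cell plating reagent were incubated 90 min at 37 °C, 5% CO2. Working detection solution was then added for 60 min at room temperature to read β-arrestin recruitment.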

[7] = biological target: Cannabinoid receptor 2 (Mus musculus) (UniProt P47936); experiment: Agonist activity at mouse CB2 receptor transfected in CHO-K1 cells assessed as beta2-arrestin recruitment incubated for 90 mins by luminescence based assay relative to control; format: functional, cell-based; outline: as §3
Cannabinoid receptor 2 (Mus musculus), sequence (P47936 whole entry): as above

THP-1 [8] = experiment: Antiinflammatory activity in human THP-1 macrophages assessed as decrease in IL-6 level incubated for 24 hrs by ELISA based qRT-PCR analysis; format: functional, cell-based; outline: as §1
THP-1 [9] = experiment: Antiinflammatory activity in human THP-1 monocytes assessed as decrease in IL-6 level incubated for 24 hrs by ELISA based qRT-PCR analysis; format: functional, cell-based; outline: as §1
THP-1 [10] = experiment: Antiinflammatory activity in human THP-1 monocytes assessed as decrease in TNFalpha level incubated for 24 hrs by ELISA based qRT-PCR analysis; format: functional, cell-based; outline: as §1
THP-1 [11] = experiment: Antiinflammatory activity in human THP-1 macrophages assessed as decrease in IFNgamma level incubated for 24 hrs by ELISA based qRT-PCR analysis; format: functional, cell-based; outline: as §1
THP-1 [12] = experiment: Antiinflammatory activity in human THP-1 monocytes assessed as decrease in IL-1beta level incubated for 24 hrs by ELISA based qRT-PCR analysis; format: functional, cell-based; outline: as §1
THP-1 [13] = experiment: Antiinflammatory activity in human THP-1 macrophages assessed as decrease in IL-1beta level incubated for 24 hrs by ELISA based qRT-PCR analysis; format: functional, cell-based; outline: as §1
THP-1 [14] = experiment: Antiinflammatory activity in human THP-1 macrophages assessed as increase in IL-10 level incubated for 24 hrs by ELISA based qRT-PCR analysis; format: functional, cell-based; outline: as §1
THP-1 [15] = experiment: Antiinflammatory activity in human THP-1 macrophages assessed as decrease in TNFalpha level incubated for 24 hrs in presence of […] by ELISA based qRT-PCR analysis; format: functional, cell-based; outline: as §1
THP-1 [16] = experiment: Antiinflammatory activity in human THP-1 monocytes assessed as decrease in IFNgamma level incubated for 24 hrs in presence of […] by ELISA based qRT-PCR analysis; format: functional, cell-based; outline: as §1
THP-1 [17] = experiment: Antiinflammatory activity in human THP-1 macrophages assessed as decrease in IFNgamma level incubated for 24 hrs in presence of […] by ELISA based qRT-PCR analysis; format: functional, cell-based; outline: as §1
THP-1 [18] = experiment: Antiinflammatory activity in human THP-1 monocytes assessed as decrease in IL-1beta level incubated for 24 hrs in presence of […] by ELISA based qRT-PCR analysis; format: functional, cell-based; outline: as §1
THP-1 [19] = experiment: Antiinflammatory activity in human THP-1 macrophages assessed as decrease in IL-1beta level incubated for 24 hrs in presence of […] by ELISA based qRT-PCR analysis; format: functional, cell-based; outline: as §1
THP-1 [20] = experiment: Antiinflammatory activity in human THP-1 monocytes assessed as decrease in IL-6 level incubated for 24 hrs in presence of […] by ELISA based qRT-PCR analysis; format: functional, cell-based; outline: as §1
THP-1 [21] = experiment: Antiinflammatory activity in human THP-1 macrophages assessed as decrease in IL-6 level incubated for 24 hrs in presence of […] by ELISA based qRT-PCR analysis; format: functional, cell-based; outline: as §1
THP-1 [22] = experiment: Antiinflammatory activity in human THP-1 monocytes assessed as increase in IL-4 level incubated for 24 hrs in presence of […] by ELISA based qRT-PCR analysis; format: functional, cell-based; outline: as §1
THP-1 [23] = experiment: Antiinflammatory activity in human THP-1 monocytes assessed as increase in IL-10 level incubated for 24 hrs in presence of […] by ELISA based qRT-PCR analysis; format: functional, cell-based; outline: as §1
THP-1 [24] = experiment: Antiinflammatory activity in human THP-1 macrophages assessed as increase in IL-10 level incubated for 24 hrs in presence of […] by ELISA based qRT-PCR analysis; format: functional, cell-based; outline: as §1
Cannabinoid receptor 1 [25] = biological target: T2, Cannabinoid receptor 1 (Homo sapiens, UniProt P21554); experiment: […] human CB1 receptor in CHO cells incubated for 15 mins by plate reader analysis relative to control; format: cell-based
T2 sequence (P21554 whole entry): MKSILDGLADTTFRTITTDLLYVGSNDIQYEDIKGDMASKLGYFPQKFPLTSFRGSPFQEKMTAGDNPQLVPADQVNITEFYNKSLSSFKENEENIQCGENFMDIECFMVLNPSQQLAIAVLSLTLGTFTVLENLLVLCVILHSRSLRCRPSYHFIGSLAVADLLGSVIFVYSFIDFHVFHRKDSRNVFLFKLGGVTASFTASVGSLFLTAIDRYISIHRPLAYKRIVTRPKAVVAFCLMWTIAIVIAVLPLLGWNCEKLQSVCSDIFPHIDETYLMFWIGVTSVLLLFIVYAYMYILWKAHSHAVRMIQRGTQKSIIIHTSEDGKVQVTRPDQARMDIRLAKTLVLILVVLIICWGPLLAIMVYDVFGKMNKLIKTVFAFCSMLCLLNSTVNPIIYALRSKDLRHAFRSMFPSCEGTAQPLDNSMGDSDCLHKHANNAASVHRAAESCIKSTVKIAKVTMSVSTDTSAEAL
Outline: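 CHO-CB1 C3 cells (human CB1) were seeded at 8000 cells/well in medium with dialyzed FBS and preincubated 15 min at 37 °C. Compounds or the CP55940 control were added for 15 min at 37 °C, then forskolin 10 µM for 5 min. cAMP was read by HTRF after 1 h at room temperature (λex 320 nm, λem 620-665 nm).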

[26] = Metal chelating activity assessed as Fe2+-compound complex formation incubated for 15 mins by Ferrozine based assay
Outline: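 FeSO₄ (25 µM) in water incubated with or without test compound (100 µM, DMSO) for 15 min at room temperature, 300 µL final. Ferrozine then added (1 mM final), shaken 15 min at room temperature. Absorbance of the ferrozine–Fe(II) magenta complex read at 562 nm; chelation seen as reduced complex formation.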

Cannabinoid receptor 1 [27] = biological target: T2, Cannabinoid receptor 1; experiment: Displacement of [3H]CP55940 from recombinant human CB1 receptor expressed in HEK293 cell membrane incubated for 60 mins by beta scintillation counter method

SMILES | Activity (THP-1 [1]) | EC50 (Cannabinoid receptor 2 [2]) [nM] | Emax (Cannabinoid receptor 2 [3]) [%] | Activity (THP-1 [4]) | Activity (THP-1 [5]) | EC50 (Cannabinoid receptor 2 [6]) [nM] | Emax [7] [%] | Activity (THP-1 [8]) | Activity (THP-1 [9]) | Activity (THP-1 [10]) | Activity (THP-1 [11]) | Activity (THP-1 [12]) | Activity (THP-1 [13]) | Activity (THP-1 [14]) | Activity (THP-1 [15]) | Activity (THP-1 [16]) | Activity (THP-1 [17]) | Activity (THP-1 [18]) | Activity (THP-1 [19]) | Activity (THP-1 [20]) | other results
CCCCCOc1ccccc1C(=O)NC12CC3CC(CC(C3)C1)C2 | Active | 86.9 | 95.3 | Active | Active | 23.8 | 34.5 | Active | inactive | Active | Active | inactive | Active | Active | inactive | inactive | inactive | inactive | inactive | inactive | Activity (THP-1 [21]): inactive; Activity (THP-1 [22]): inactive; Activity (THP-1 [23]): inactive; Activity (THP-1 [24]): inactive; Emax (Cannabinoid receptor 1 [25]): 100%; Activity [26]: Active; Ki (Cannabinoid receptor 1 [27]): 153 nM
O=C(NC12CC3CC(CC(C3)C1)C2)c1ccccc1OCc1ccccc1 | Active | 124 | 96.3 | Active | Active | 51.8 | 12.6 | inactive | inactive | Active | Active | Active | Active | Active | inactive | inactive | inactive | inactive | inactive | inactive | Activity (THP-1 [21]): inactive; Activity (THP-1 [22]): inactive; Activity (THP-1 [23]): inactive; Activity (THP-1 [24]): inactive; Emax (Cannabinoid receptor 1 [25]): 100%; Activity [26]: Active; Ki (Cannabinoid receptor 1 [27]): 241 nM
O=C(NC12CC3CC(CC(C3)C1)C2)c1ccccc1OCC1CCCCC1 | Active | 283 | 90.1 | Active | Active | 10.7 | 5.5 | Active | Active | Active | Active | Active | Active | Active | inactive | inactive | inactive | inactive | inactive | inactive | Activity (THP-1 [21]): inactive; Activity (THP-1 [22]): inactive; Activity (THP-1 [23]): inactive; Activity (THP-1 [24]): inactive; Emax (Cannabinoid receptor 1 [25]): 75%; Activity [26]: Active; Ki (Cannabinoid receptor 1 [27]): 67.6 nM
